The results in this text go back to ChEMBL document CHEMBL1138657 (2004).

≈ marks a conversion by molar mass, not a printed value. Bounds are passed on as bounds.

Assay [1] concerns Candida parapsilosis. Description: Antifungal activity to inhibit Candida parapsilosis ATCC 22019. Format: functional, Fungi. To be noted: Lodderomyces parapsilosis.
In assay [2] the test system is U-937. Put plainly: Cytotoxicity to reduce human histolytic lymphoma U937 cells. Format: functional. Put shortly: (§1)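 CC50 is the concentration in µM that reduces viability of human histiocytic lymphoma U937 or chronic myeloid leukemia K562 cells by 50%.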
The subject of assay [3] is Candida albicans. Description: Antifungal activity to cause 99% reduction of surviving cells range is equal to 8-16. Format: functional, Fungi.
The test system of assay [4] is Candida parapsilosis. Description: Minimum inhibitory concentration to inhibit Candida parapsilosis ATCC 22019. To be noted: Lodderomyces parapsilosis. The format is functional, Fungi. In outline:
(§2)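 Broth microdilution per NCCLS document against 20 C. albicans strains. […] MIC is reported in µg/mL as the arithmetic mean ± SD. MIC50 and MIC90 are the MICs at which 50% and 90% of isolates are inhibited. C. parapsilosis ATCC22019 was run as the QC strain.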

The test system of assay [5] is K562. Description: Cytotoxicity to reduce chronic myeloid leukemia K 562 cells. The format is functional. The conditions noted are these: Homo sapiens. In outline:
as §1

In assay [6] the test system is Candida albicans. Description: Minimum inhibitory concentration to inhibit 90% of the isolates. Format: functional, Fungi. Put shortly: as §2
The subject of assay [7] is Candida albicans. Put plainly: Antifungal activity to cause 99% reduction of surviving cells in 50% isolates. The format is functional, Fungi.
In assay [8] the test system is Candida albicans. Put plainly: Minimum inhibitory concentration to inhibit Candida albicans strain range is equal to 16-128. The format is functional, Fungi. In outline: as §2
Assay [9] concerns Candida albicans. Description: Antifungal activity to cause 99% reduction of surviving cells in 90% isolates. The format is functional, Fungi.
Assay [10] relates to Candida albicans. Description: Minimum inhibitory concentration to inhibit 50% of the isolates. The format is functional, Fungi. Put shortly: as §2
Assay [11] relates to Candida albicans. Description: Minimum inhibitory concentration to inhibit Candida albicans strain range is equal to 2-8. The format is functional, Fungi. Put shortly: as §2
The test system of assay [12] is Candida albicans. Description: Antifungal activity to cause 99% reduction of surviving cells range is equal to 8-32. The format is functional, Fungi.
Assay [13] deals with Candida albicans. Put plainly: Minimum inhibitory concentration to inhibit Candida albicans strain range is equal to 1-4. The format is functional, Fungi. Put shortly: as §2
The subject of assay [14] is Candida albicans. Put plainly: Antifungal activity to cause 99% reduction of surviving cells range is equal to 2-16. The format is functional, Fungi.
Assay [15] relates to Candida albicans. Description: Antifungal activity to cause 99% reduction of surviving cells range is equal to 4-32. The format is functional, Fungi.
Assay [16] concerns Candida albicans. Description: Minimum inhibitory concentration to inhibit Candida albicans strain range is equal to 1-8. Format: functional, Fungi. In outline: as §2
Assay [17] has as its system Candida albicans. Put plainly: Antifungal activity to cause 99% reduction of surviving cells range is equal to 2-32. Format: functional, Fungi.
Assay [18] has as its system Candida albicans. Put plainly: Antifungal activity to cause 99% reduction of surviving cells range is equal to 4-16. The format is functional, Fungi.
Assay [19] has as its system Candida albicans. Description: Antifungal activity to cause 99% reduction of surviving cells. Format: functional, Fungi.
Assay [20] concerns Candida albicans. Description: Minimum inhibitory concentration to inhibit Candida albicans strain range is equal to 0.125-64. The format is functional, Fungi.

Broadly, the MFC is the smallest concentration meeting the test's criterion for killing the fungus. Read a high MFC as less potent killing. In general, CC50 refers to the concentration at which the toxic effect on the cells reaches its halfway point. A word on the MIC: it is the smallest concentration in the dilution series that meets the test's criterion for growth inhibition. Broadly, the MIC90 is an inhibitory concentration at the 90% level, which refers to growth in some studies and to a panel of isolates in others. Low values mean greater potency, high ones weaker potency. Usually MIC50 stands for the lowest concentration that inhibits either 50% of growth or 50% of the strains tested, depending on the study. In the case of `Cc1ccc(OC(CCn2ccnc2)c2ccccc2)cc1` (stereo not drawn), the minimum fungicidal concentration (MFC) was 16 µg/mL (≈ 54.7 µM) in assay [1] and less than 16 µg/mL in assay [3]. Also, the values for the half-maximal cytotoxic concentration (CC50) in [2] and in assay [5] were 141 µM and 95.9 µM, respectively. In addition, the results for the minimum inhibitory concentration (MIC) in assay [4] and in assay [8] were 2 µg/mL (≈ 6.84 µM) and 16 µg/mL (≈ 54.7 µM), respectively. Besides, in [6], the MIC90 amounted to 16 µg/mL (≈ 54.7 µM). For the same compound, the MFC50 in assay [7] was 16 µg/mL (≈ 54.7 µM). In assay [9], this compound had an MFC90 of 16 µg/mL (≈ 54.7 µM). The same compound gave an MIC50 in assay [10] of 8 µg/mL (≈ 27.4 µM).

For `Clc1ccc(COC(Cn2ccnc2)c2ccc(Cl)cc2Cl)cc1` (stereo not drawn) [ECONAZOLE], the minimum fungicidal concentration (MFC) was 2 µg/mL (≈ 5.24 µM) in [1] and less than 32 µg/mL in assay [12]. Besides, the CC50 in assay [2] came to 60 µM; in assay [5], 54.7 µM. Also, the MIC is 2 µg/mL (≈ 5.24 µM) in [4] and less than 8 µg/mL in [11]. This compound also displayed an MIC90 in [6] of 8 µg/mL (≈ 21 µM). The compound also came in with an MFC50 in assay [7] of 16 µg/mL (≈ 41.9 µM). In [9], this compound registered an MFC90 of 32 µg/mL (≈ 83.8 µM). The compound also returned an MIC50 in assay [10] of 4 µg/mL (≈ 10.5 µM).

As to `Cc1ccc(C(CCn2ccnc2)Oc2ccc(Cl)cc2Cl)cc1` (stereo not drawn), the results for the minimal inhibitory concentration (MIC) in assay [13] and in [4] were less than 4 µg/mL and 1 µg/mL (≈ 2.77 µM), respectively. Also, the values for the minimal fungicidal concentration (MFC) in assay [1] and in assay [14] were 4 µg/mL (≈ 11.1 µM) and less than 16 µg/mL, respectively. In addition, the CC50 was found to be 40 µM in assay [2] and 31.4 µM in [5]. In [6], the MIC90 was found to be 8 µg/mL (≈ 22.1 µM). In assay [7], the MFC50 is 4 µg/mL (≈ 11.1 µM). In assay [9], the MFC90 is 16 µg/mL (≈ 44.3 µM). The MIC50 in assay [10] was 2 µg/mL (≈ 5.54 µM).

Regarding `Clc1ccc(COC(Cn2ccnc2)c2ccc(Cl)cc2Cl)c(Cl)c1` (stereo not drawn) [MICONAZOLE], the MFC in assay [1] is 0.5 µg/mL (≈ 1.2 µM); in assay [15], less than 32 µg/mL. Besides, the figures for the CC50 in [2] and in assay [5] were 40 µM and 39.3 µM, respectively. Further, the MIC is 1 µg/mL (≈ 2.4 µM) in [4] and less than 8 µg/mL in [16]. Also, in assay [6], the MIC90 amounted to 4 µg/mL (≈ 9.61 µM). For the same compound, the MFC50 in assay [7] was 8 µg/mL (≈ 19.2 µM). The same compound had an MFC90 in assay [9] of 16 µg/mL (≈ 38.4 µM). Also, the MIC50 in [10] is 4 µg/mL (≈ 9.61 µM).

As for `Clc1ccc(OC(CCn2ccnc2)c2ccccc2)cc1` (stereo not drawn), the MFC is 32 µg/mL (≈ 102 µM) in [1] and less than 32 µg/mL in [17]. For the same compound, the CC50 in [2] worked out at 84.9 µM; in [5], 221 µM. Besides, the MIC in [4] was 4 µg/mL (≈ 12.8 µM); in [16], less than 8 µg/mL. This compound displayed an MIC90 in [6] of 4 µg/mL (≈ 12.8 µM). In assay [7], this compound registered an MFC50 of 4 µg/mL (≈ 12.8 µM). Further, in assay [9], the MFC90 came to 16 µg/mL (≈ 51.2 µM). The same compound registered an MIC50 in assay [10] of 2 µg/mL (≈ 6.39 µM).

For the compound `Clc1ccc(OC(CCn2ccnc2)c2ccccc2)c(Cl)c1` (stereo not drawn), the MFC in [18] was less than 16 µg/mL; in [1] it was 8 µg/mL (≈ 23 µM). Further, the results for the CC50 in assay [2] and in assay [5] were 56.5 µM and 96.7 µM, respectively. Moreover, the MIC in [4] was 2 µg/mL (≈ 5.76 µM); in assay [16], less than 8 µg/mL. The same compound came in with an MIC90 in assay [6] of 8 µg/mL (≈ 23 µM). In assay [7], this compound displayed an MFC50 of 8 µg/mL (≈ 23 µM). Also, the MFC90 in assay [9] was 8 µg/mL (≈ 23 µM). Further, in [10], the MIC50 came out at 4 µg/mL (≈ 11.5 µM).

As to `OC(Cn1cncn1)(Cn1cncn1)c1ccc(F)cc1F` [FLUCONAZOLE], the minimum fungicidal concentration (MFC) in assay [1] was 8 µg/mL (≈ 26.1 µM); in assay [19], more than 64 µg/mL. For the same compound, the CC50 in [2] was found to be 316 µM; in assay [5], 385 µM. Also, the MIC is 0.5 µg/mL (≈ 1.63 µM) in [4] and less than 64 µg/mL in assay [20]. This compound returned an MIC90 in [6] of 64 µg/mL (≈ 209 µM). In assay [10], this compound showed an MIC50 of 2 µg/mL (≈ 6.53 µM).
